How the values were obtained:
Assay type in all cases: functional
SK-OV-3 = test: Growth inhibition of human SKOV3 cells after 48 hrs by SRB assay; conditions: SK-OV-3, 48 h
How it was run: (§1)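 NCI-60 panel protocol with adherent lines. Cells were seeded at 5,000–40,000 cells/well, depending on doubling time, and pre-incubated 24 h at 37 °C, 5% CO₂. Time-zero plates were TCA-fixed at drug addition. Drugs were dissolved in DMSO and exposed for 48 h. Cells were fixed with cold TCA (final 10%) for 60 min at 4 °C, stained with 0.4% SRB in 1% acetic acid for 10 min, solubilized with 10 mM trizma base, and read at A515.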

HCC 2998 = test: Growth inhibition of human HCC2998 cells after 48 hrs by SRB assay; conditions: HCC 2998, 48 h; how it was run: as §1
SN12C = test: Growth inhibition of human SN12C cells after 48 hrs by SRB assay; how it was run: as §1
UO-31 = test: Growth inhibition of human UO31 cells after 48 hrs by SRB assay; conditions: UO-31, 48 h
How it was run: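 NCI 60-cell panel, five-dose format: cells plated at 5,000–40,000/well by doubling time, preincubated 24 h at 37 °C, 5% CO2; time-zero plates TCA-fixed. Compound dissolved in DMSO, five concentrations (0.01, 0.1, 1, 10, 100 µM) plus control, 48 h. Cells fixed with cold TCA, stained with 0.4% SRB in 1% acetic acid, bound dye solubilized in 10 mM trizma base, absorbance at 515 nm. GI50 taken from [(Ti–Tz)/(C–Tz)]×100 = 50.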

HL-60(TB) = test: Growth inhibition of human HL-60(TB) cells after 48 hrs by SRB assay; conditions: HL-60, 48 h
How it was run: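 NCI-60 protocol: cells seeded at 5,000–40,000/well by doubling time and preincubated 24 h at 37 °C, 5% CO2. Drug, dissolved in DMSO, was added at one dose (10^-5 M) or five 10-fold dilutions, then incubated 48 h. Suspension cells were fixed with 80% TCA (final 16%) and stained with 0.4% SRB, read at 515 nm. GI50 was derived from percentage growth versus time-zero and control.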

HCT-15 = test: Growth inhibition of human HCT15 cells after 48 hrs by SRB assay; conditions: HCT-15, 48 h; how it was run: as §1
[1] = read-out: LC50 (the source's name)

## COc1ccc(C2CC(c3nc4ccccc4[nH]3)=NN2c2ccccc2)cc1OC (stereo not drawn)
SK-OV-3
  GI50: 33.1 µM
  TGI: > 100 µM
SK-OV-3; [1]
  CC50: > 100 µM
HCC 2998
  GI50: 12.4 µM
  TGI: 26.1 µM
HCC 2998; [1]
  CC50: 55 µM
SN12C
  GI50: 17.3 µM
  TGI: > 100 µM
SN12C; [1]
  CC50: > 100 µM
UO-31
  GI50: 2.2 µM
  TGI: 39.8 µM
UO-31; [1]
  CC50: > 100 µM
HL-60(TB)
  GI50: > 100 µM
  TGI: > 100 µM
HL-60(TB); [1]
  CC50: > 100 µM
HCT-15
  GI50: 4.1 µM
  TGI: 20.5 µM
HCT-15; [1]
  CC50: 70.9 µM
